Active and inactive are the calls of the source. The calls are words filed in the database; no cut-off is given here.
What was measured:
[1] = target: RAC-alpha serine/threonine-protein kinase (Homo sapiens) (UniProt P31749); experiment: Inhibition of AKT1 by biochemical assay
[2] = target: T1, 3-phosphoinositide-dependent protein kinase 1 (Homo sapiens, UniProt O15530); experiment: Inhibition of PDK1 by Z'-LYTE kinase activity assay
T1 sequence (O15530 whole entry): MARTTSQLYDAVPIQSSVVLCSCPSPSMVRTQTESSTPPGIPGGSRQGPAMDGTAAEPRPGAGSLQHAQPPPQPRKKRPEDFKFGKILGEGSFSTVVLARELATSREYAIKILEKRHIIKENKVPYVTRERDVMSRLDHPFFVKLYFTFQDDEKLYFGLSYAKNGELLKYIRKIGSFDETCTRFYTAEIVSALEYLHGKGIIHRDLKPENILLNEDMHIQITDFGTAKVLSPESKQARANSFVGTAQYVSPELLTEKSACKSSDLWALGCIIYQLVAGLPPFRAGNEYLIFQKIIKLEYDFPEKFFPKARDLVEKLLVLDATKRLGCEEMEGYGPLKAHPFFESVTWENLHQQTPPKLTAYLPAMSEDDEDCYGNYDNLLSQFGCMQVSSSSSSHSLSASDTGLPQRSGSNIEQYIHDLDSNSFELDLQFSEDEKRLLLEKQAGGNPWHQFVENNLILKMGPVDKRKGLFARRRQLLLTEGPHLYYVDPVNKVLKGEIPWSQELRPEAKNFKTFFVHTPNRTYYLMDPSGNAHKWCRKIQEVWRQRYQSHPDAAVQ

[3] = target: T2, Serine/threonine-protein kinase mTOR (Homo sapiens, UniProt P42345); experiment: Inhibition of mTORC1 expressed in HEK293 cells assessed as PRAS40 Ser183 phosphorylation level by LanthaScreen cellular assay; type: cell-based
Method in brief: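 HEK293E cells stably expressing GFP-substrate fusions (AKT for pThr308; PRAS40 for pSer183), 20,000 per well, serum-starved overnight in low-glucose DMEM + 0.1% BSA. Lysed with 2 nM Tb-labeled phosphospecific antibody; TR-FRET read after 2 h at room temperature. IC50 by curve fitting.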

[4] = target: T2, Serine/threonine-protein kinase mTOR; experiment: Inhibition of mTOR by LanthaScreen Eu kinase binding assay
Method in brief: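 Eu kinase binding TR-FRET displacement with FRAP1 (mTOR) at 5 nM, kinase tracer 20 nM and Eu-anti-GST antibody 2 nM, all final. Buffer 25 mM Tris-HCl, 5 mM MgCl2, 0.02% CHAPS.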

[5] = target: Phosphatidylinositol 4,5-bisphosphate 3-kinase catalytic subunit alpha isoform (Homo sapiens, UniProt P42336); experiment: Inhibition of PI3Kalpha by LanthaScreen Eu kinase binding assay
Chain of Phosphatidylinositol 4,5-bisphosphate 3-kinase catalytic subunit alpha isoform (P42336 whole entry, canonical isoform): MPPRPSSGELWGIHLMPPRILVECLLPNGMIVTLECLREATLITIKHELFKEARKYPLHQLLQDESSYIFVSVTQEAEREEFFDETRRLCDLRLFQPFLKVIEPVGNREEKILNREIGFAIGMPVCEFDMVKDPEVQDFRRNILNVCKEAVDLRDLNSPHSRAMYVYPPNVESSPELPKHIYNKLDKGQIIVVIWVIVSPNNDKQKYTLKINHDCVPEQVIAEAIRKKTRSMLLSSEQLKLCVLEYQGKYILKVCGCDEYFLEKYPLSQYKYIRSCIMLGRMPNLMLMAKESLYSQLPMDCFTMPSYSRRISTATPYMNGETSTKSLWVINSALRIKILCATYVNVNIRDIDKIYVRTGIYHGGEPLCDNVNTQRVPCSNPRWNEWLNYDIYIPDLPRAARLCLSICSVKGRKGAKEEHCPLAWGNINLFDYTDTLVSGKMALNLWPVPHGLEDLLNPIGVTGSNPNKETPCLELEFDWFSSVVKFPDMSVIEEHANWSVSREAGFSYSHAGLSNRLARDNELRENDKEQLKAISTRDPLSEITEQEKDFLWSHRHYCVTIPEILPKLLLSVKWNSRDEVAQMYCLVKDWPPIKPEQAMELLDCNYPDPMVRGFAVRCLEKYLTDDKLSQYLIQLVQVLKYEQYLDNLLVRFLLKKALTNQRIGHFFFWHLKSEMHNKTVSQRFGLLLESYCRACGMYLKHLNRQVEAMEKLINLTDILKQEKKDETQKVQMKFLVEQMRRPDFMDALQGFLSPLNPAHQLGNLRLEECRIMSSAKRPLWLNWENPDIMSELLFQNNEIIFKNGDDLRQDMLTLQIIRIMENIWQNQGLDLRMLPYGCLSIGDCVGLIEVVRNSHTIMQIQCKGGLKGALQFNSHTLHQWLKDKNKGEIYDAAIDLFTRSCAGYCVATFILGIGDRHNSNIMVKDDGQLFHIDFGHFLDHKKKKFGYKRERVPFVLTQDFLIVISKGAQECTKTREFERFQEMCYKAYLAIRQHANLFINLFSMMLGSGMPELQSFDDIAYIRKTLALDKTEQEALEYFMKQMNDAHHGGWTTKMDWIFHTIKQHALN
Method in brief: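 Eu kinase binding TR-FRET assay (tracer displacement). PIK3CA/PIK3R1 at 5 nM with kinase tracer 20 nM and Eu-anti-His antibody 2 nM, all final. Buffer 25 mM Tris-HCl, 5 mM MgCl2, 0.02% CHAPS.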

MDA-MB-231 = experiment: Growth inhibition of human MDA-MB-231 cells after 72 hrs by ATPlite assay; type: functional; conditions: MDA-MB-231, 72 h
Method in brief: (§1)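 Cells seeded at about 3000 per well, grown 24 h, then given fresh medium and test compound in triplicate at 0.5 to 100µM in DMSO (0.5% final). Exposure 72 h at 37 °C, 5% CO₂. Viability measured by ATPlite luminescence and normalized to DMSO-treated controls. GI50 obtained by curve fitting. HeLa cultured in DMEM/10% FBS; MCF7, MDA-MB-231 and PC3 cultured in RPMI+GlutaMAX/10% FBS.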

[6] = target: Phosphatidylinositol 4,5-bisphosphate 3-kinase catalytic subunit gamma isoform (Homo sapiens, UniProt P48736); experiment: Inhibition of PI3Kgamma
Chain of Phosphatidylinositol 4,5-bisphosphate 3-kinase catalytic subunit gamma isoform (P48736 whole entry, canonical isoform): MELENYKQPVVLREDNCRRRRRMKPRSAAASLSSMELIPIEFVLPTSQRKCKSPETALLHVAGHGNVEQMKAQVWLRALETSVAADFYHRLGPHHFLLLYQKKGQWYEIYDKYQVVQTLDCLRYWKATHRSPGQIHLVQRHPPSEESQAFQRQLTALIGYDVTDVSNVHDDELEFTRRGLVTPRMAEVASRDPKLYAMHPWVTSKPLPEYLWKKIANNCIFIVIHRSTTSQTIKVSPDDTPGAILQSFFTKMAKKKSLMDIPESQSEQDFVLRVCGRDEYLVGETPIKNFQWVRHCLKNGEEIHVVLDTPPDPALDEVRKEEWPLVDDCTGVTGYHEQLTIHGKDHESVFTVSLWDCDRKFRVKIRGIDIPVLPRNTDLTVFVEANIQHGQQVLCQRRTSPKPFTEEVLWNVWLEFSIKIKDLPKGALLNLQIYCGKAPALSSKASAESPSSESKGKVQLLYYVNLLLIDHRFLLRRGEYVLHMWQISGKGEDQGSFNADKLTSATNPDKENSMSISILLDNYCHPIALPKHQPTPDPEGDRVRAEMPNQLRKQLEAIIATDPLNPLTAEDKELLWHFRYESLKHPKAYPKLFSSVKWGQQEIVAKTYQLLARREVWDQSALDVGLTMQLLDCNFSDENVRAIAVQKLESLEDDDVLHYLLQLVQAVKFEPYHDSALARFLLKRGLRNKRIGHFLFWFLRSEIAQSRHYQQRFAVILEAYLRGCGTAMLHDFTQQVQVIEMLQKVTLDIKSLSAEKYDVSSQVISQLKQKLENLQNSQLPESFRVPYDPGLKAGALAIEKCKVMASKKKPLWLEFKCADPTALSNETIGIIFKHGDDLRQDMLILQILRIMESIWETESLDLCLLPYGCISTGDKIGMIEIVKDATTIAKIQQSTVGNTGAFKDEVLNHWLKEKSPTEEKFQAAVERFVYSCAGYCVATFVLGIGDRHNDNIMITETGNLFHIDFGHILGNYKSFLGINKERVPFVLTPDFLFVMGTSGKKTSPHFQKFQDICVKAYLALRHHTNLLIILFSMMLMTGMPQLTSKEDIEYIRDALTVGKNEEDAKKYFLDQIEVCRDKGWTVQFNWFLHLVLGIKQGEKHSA

PC-3 = experiment: Growth inhibition of human PC3 cells after 72 hrs by ATPlite assay; type: functional; conditions: PC-3, 72 h; method in brief: as §1
MCF7 = experiment: Growth inhibition of human MCF7 cells after 72 hrs by ATPlite assay; type: functional; conditions: MCF7, 72 h; method in brief: as §1
[7] = target: T3, Phosphatidylinositol 4,5-bisphosphate 3-kinase catalytic subunit delta isoform (Homo sapiens, UniProt O00329); experiment: Inhibition of PI3Kdelta; conditions: read-out: IC50
T3 sequence (O00329 whole entry): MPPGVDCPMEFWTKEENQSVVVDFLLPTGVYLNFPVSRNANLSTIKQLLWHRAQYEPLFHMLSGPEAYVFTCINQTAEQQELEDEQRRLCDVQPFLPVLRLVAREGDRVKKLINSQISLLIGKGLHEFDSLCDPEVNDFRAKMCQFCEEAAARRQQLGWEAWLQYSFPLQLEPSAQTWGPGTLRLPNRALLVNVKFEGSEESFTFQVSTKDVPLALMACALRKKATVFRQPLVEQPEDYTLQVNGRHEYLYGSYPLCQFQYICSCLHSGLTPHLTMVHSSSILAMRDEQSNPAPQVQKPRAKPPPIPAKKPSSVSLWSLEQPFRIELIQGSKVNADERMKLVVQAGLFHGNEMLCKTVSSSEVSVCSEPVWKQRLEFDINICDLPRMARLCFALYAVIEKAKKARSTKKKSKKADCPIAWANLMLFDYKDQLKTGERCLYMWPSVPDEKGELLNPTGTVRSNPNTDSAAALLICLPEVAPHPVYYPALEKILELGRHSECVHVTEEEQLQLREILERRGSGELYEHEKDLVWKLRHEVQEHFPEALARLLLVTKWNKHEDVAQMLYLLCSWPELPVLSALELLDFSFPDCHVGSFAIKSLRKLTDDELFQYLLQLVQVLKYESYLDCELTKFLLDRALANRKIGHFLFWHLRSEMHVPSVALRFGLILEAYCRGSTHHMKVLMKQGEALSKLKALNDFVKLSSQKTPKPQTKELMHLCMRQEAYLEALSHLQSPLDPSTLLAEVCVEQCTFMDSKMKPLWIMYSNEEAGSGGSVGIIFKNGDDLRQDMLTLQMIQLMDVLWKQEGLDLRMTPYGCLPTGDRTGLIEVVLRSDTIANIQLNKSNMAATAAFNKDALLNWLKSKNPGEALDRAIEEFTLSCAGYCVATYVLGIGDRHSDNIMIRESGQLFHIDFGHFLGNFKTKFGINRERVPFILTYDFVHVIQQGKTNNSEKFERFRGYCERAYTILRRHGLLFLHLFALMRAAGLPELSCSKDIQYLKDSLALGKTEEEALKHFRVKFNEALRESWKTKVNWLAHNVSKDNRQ

Plasma = experiment: Metabolic stability in rat plasma assessed as compound remaining at 1 uM after 60 mins by Lc/Ms method; type: ADME, cell-free; conditions: 1 h
Method in brief: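 Compound at 1 µM (2.5% DMSO final) in fresh rat plasma at 37 °C. Stopped at 0, 30 and 60 min with two volumes methanol plus internal standard, then LC-MS. Percent parent remaining relative to 0 min, from peak area ratios to internal standard. Duplicate runs, with a plasma-labile positive control.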

Liver microsomes = experiment: Metabolic stability in rat liver microsomes; type: ADME, Microsome
Method in brief: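 Rat liver microsomes (1 mg/ml protein) with 4µM compound in 50mM phosphate pH 7.2. Pre-incubated 5 min at 37.5 °C, then started with 2mM NADPH and run 1 h. Samples taken every 15 min, quenched in methanol with internal standard, analyzed by LC-MS. Duplicate runs alongside two control compounds of known half-life. Half-life reported.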

HeLa = experiment: Growth inhibition of human HeLa cells after 72 hrs by ATPlite assay; type: functional; method in brief: as §1

Chain of RAC-alpha serine/threonine-protein kinase (Homo sapiens) (P31749 whole entry): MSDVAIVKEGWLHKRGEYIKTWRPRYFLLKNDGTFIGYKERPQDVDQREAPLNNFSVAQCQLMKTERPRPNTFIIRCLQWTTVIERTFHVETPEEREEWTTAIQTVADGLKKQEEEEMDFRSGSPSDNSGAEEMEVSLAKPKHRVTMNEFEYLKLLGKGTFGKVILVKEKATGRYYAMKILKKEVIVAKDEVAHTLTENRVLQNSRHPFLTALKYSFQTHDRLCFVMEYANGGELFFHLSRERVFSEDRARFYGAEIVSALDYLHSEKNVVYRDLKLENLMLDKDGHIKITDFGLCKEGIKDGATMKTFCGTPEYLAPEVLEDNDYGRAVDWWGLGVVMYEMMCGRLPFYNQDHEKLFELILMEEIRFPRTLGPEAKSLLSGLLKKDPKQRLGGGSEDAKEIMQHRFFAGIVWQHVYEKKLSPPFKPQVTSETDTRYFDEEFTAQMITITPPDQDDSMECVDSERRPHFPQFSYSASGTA

Row | inhibition [1] | IC50 [2] | IC50 [3] | IC50 [4] | IC50 [5] | GI50 (MDA-MB-231) | IC50 [6] | GI50 (PC-3) | GI50 (MCF7) | IC50 [7] | Stability (Plasma) | t1/2 (Liver microsomes) | GI50 (HeLa) | Compound
1 | inactive | > 100 µM | > 100 µM | > 100 µM | > 100 µM |  |  |  |  |  |  |  |  | FC(F)(F)c1cc(C#Cc2n[nH]c3ccccc23)cc(C(F)(F)F)c1
2 | inactive | > 50 µM |  |  | 3.05 µM |  |  |  |  |  |  |  |  | C(#Cc1n[nH]c2ncccc12)c1ccncc1
3 | inactive | > 100 µM | > 50 µM | > 100 µM | > 100 µM |  |  |  |  |  |  |  |  | C(#CC1CC1)c1n[nH]c2ccccc12
4 | inactive | 39.2 µM | 10.8 µM | 4.97 µM | 1.05 µM | 8.28 µM | > 100 µM | 2.51 µM | 3.23 µM | > 100 µM |  |  |  | Nc1ccc(C#Cc2n[nH]c3ccccc23)cc1
5 | inactive | > 100 µM | > 50 µM | > 100 µM | > 100 µM |  |  |  |  |  |  |  |  | Nc1ccccc1C#Cc1n[nH]c2ccccc12
6 | inactive | > 50 µM | > 50 µM | > 100 µM | > 100 µM |  |  |  |  |  |  |  |  | C(#Cc1n[nH]c2ccccc12)c1ccccc1
7 | inactive | > 100 µM | > 50 µM | > 100 µM | > 100 µM |  |  |  |  |  |  |  |  | N#Cc1ccc(C#Cc2n[nH]c3ccccc23)cc1
8 | inactive | > 100 µM | > 50 µM | > 100 µM | > 100 µM |  |  |  |  |  |  |  |  | C(#CC1CCCC1)c1n[nH]c2ccccc12
9 | inactive |  |  |  |  | 8.29 µM | > 100 µM | 2.84 µM | 10.4 µM | > 100 µM | 100% | > 1 h | 5.21 µM | Nc1cccc(C#Cc2n[nH]c3ccccc23)c1
10 | inactive |  | > 50 µM | > 100 µM |  | 10.5 µM |  | 6.81 µM | 3.66 µM |  |  |  | 5.21 µM | C(#Cc1n[nH]c2ccccc12)c1cccnc1
11 | inactive | > 25 µM | > 50 µM | > 100 µM | > 100 µM |  |  |  |  |  |  |  |  | C(#Cc1n[nH]c2ccccc12)c1ccccn1
12 | inactive | > 100 µM | > 200 µM | > 100 µM | > 100 µM |  |  |  |  |  |  |  |  | Fc1cc(F)cc(C#Cc2n[nH]c3ccccc23)c1
13 | inactive | > 50 µM | > 10 µM | 5 µM | 9 µM |  |  |  |  |  |  |  |  | C(#Cc1n[nH]c2ncccc12)c1cccnc1

Row | Compound | inhibition [1] | IC50 [2] | IC50 [3] | IC50 [4] | IC50 [5] | GI50 (MDA-MB-231) | IC50 [6] | GI50 (PC-3) | GI50 (MCF7) | IC50 [7] | Stability (Plasma) | t1/2 (Liver microsomes) | GI50 (HeLa)
14 | C(#Cc1n[nH]c2ccccc12)c1ccsc1 | inactive | > 100 µM | > 100 µM | > 100 µM | > 100 µM |  |  |  |  |  |  |  | 
15 | CN(C)CC#Cc1n[nH]c2ccccc12 | inactive | > 100 µM | > 50 µM | > 100 µM | > 50 µM |  |  |  |  |  |  |  | 

— ChEMBL document CHEMBL1629532, “Design, synthesis, and structure-activity relationships of 3-ethynyl-1H-indazoles as inhibitors of the phosphatidylinositol 3-kinase signaling pathway” (J Med Chem, 2010)
